Reference: ChEMBL document CHEMBL4052589, “Discovery of Imidazo[1,2-a]pyridine Ethers and Squaramides as Selective and Potent Inhibitors of Mycobacterial Adenosine Triphosphate (ATP) Synthesis” (J Med Chem, 2017)

Tests used:
Type in all cases: functional
[1] = system: Mycobacterium tuberculosis; assay: Selectivity ratio of MIC for Mycobacterium tuberculosis H37Rv harboring ATP synthase subunit-c D28N mutant supplemented with 8 fold MIC of 3-(4-Morpholinophenyl)-4-((pyridin-2-ylmethyl)amino)cyclobut-3-ene-1,2-dione to MIC for Mycobacterium tuberculosis H37Rv
[2] = system: Mycobacterium tuberculosis; assay: Antimycobacterial activity against Mycobacterium tuberculosis H37Rv harboring ATP synthase subunit-c D28N mutant supplemented with 8 fold MIC of 3-(4-Morpholinophenyl)-4-((pyridin-2-ylmethyl)amino)cyclobut-3-ene-1,2-dione
Outline: (§1)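 Spontaneous resistant mutants were selected by plating M. tuberculosis on 7H10 agar containing the squaramide at 4- or 8-fold its MIC. MIC was then determined for the mutants, with MIC taken as the concentration giving 80% growth inhibition.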

[3] = system: Mycobacterium tuberculosis; assay: Selectivity ratio of MIC for Mycobacterium tuberculosis H37Rv harboring ATP synthase subunit-c D28N mutant supplemented with 4 fold MIC of 3-(4-Morpholinophenyl)-4-((pyridin-2-ylmethyl)amino)cyclobut-3-ene-1,2-dione to MIC for Mycobacterium tuberculosis H37Rv
[4] = system: Mycobacterium tuberculosis; assay: Selectivity ratio of MIC for Mycobacterium tuberculosis H37Rv harboring ATP synthase subunit-a K179N mutant supplemented with 4 fold MIC of 3-(4-Morpholinophenyl)-4-((pyridin-2-ylmethyl)amino)cyclobut-3-ene-1,2-dione to MIC for Mycobacterium tuberculosis H37Rv
[5] = system: Mycobacterium tuberculosis; assay: Antimycobacterial activity against Mycobacterium tuberculosis H37Rv harboring ATP synthase subunit-a K179N mutant supplemented with 4 fold MIC of 3-(4-Morpholinophenyl)-4-((pyridin-2-ylmethyl)amino)cyclobut-3-ene-1,2-dione; outline: as §1
[6] = system: Mycobacterium tuberculosis; assay: Antimycobacterial activity against Mycobacterium tuberculosis H37Rv harboring ATP synthase subunit-c D28N mutant supplemented with 4 fold MIC of 3-(4-Morpholinophenyl)-4-((pyridin-2-ylmethyl)amino)cyclobut-3-ene-1,2-dione; outline: as §1
[7] = system: Mycobacterium tuberculosis; assay: Selectivity ratio of MIC for Mycobacterium tuberculosis H37Rv harboring ATP synthase subunit a K179N mutant supplemented with 8 fold MIC of 3-(4-Morpholinophenyl)-4-((pyridin-2-ylmethyl)amino)cyclobut-3-ene-1,2-dione to MIC for Mycobacterium tuberculosis H37Rv
[8] = system: Mycobacterium tuberculosis; assay: Antimycobacterial activity against Mycobacterium tuberculosis H37Rv harboring ATP synthase subunit a K179N mutant supplemented with 8 fold MIC of 3-(4-Morpholinophenyl)-4-((pyridin-2-ylmethyl)amino)cyclobut-3-ene-1,2-dione; outline: as §1

| SMILES | Selectivity ratio [1] | MIC=>80 [2] [µM] | Selectivity ratio [3] | Selectivity ratio [4] | MIC=>80 [5] [µM] | MIC=>80 [6] [µM] | Selectivity ratio [7] | MIC=>80 [8] |
| --- | --- | --- | --- | --- | --- | --- | --- | --- |
| O=c1c(NCc2ccccn2)c(-c2ccc(C(F)(F)F)cc2)c1=O | >8 | 100 | >8 | >8 | >100 | >100 | >8 | >=100 uM |
| O=c1c(NCc2cnccn2)c(-c2ccc(N3CCOCC3)cc2)c1=O | >8 | >100 | >8 | >8 | >100 | >100 | >8 | >100 µM |
| CO[C@H]1/C=C/O[C@@]2(C)Oc3c(C)c(O)c4c(O)c(c(/C=N/N5CCN(C)CC5)c(O)c4c3C2=O)NC(=O)/C(C)=C\C=C\[C@H](C)[C@H](O)[C@@H](C)[C@@H](O)[C@@H](C)[C@H](OC(C)=O)[C@@H]1C [RIFAMPIN] | <=4 | 0.016 | <=4 | <=4 | 0.008 | 0.008 | <=4 | 0.004 to 0.008 µM |
| NNC(=O)c1ccncc1 [ISONIAZID] | <=4 | 0.03 | <=4 | <=4 | 0.03 | 0.02 | <=4 | 0.02 to 0.03 µM |
| O=c1c(NCc2ccccn2)c(-c2ccc(N3CCOCC3)cc2)c1=O | >8 | 100 | >8 | >8 | >100 | >100 | >8 | >100 µM |
